pIC50: −log10 of the molar value.
Experiments:
[1] = Inhibition of acid-induced fibrillogenesis of human Transthyretin Y78F mutant expressed in Escherichia coli BL21 (DE3) cells assessed as inhibition of fibril formation incubated for 30 mins by kinetic turbidimetric assay
How it was run: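 TTR-Y78F in 20 mM K phosphate, 100 mM KCl, 1 mM EDTA, pH 7.6, preincubated with inhibitor 0–40 μM (final 5% DMSO) 30 min at 37 °C with shaking. Acidified with 400 mM KAcO/100 mM KCl/1 mM EDTA pH 4.2 to final 0.4 mg/mL TTR. A340 read at 1-min intervals for 1.5 h at 37 °C. Initial rates fitted to v0 = A + B·e^(−C[I]) to give IC50.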

Homo sapiens = organism: Homo sapiens; assay: Inhibition of acid-induced fibrillogenesis of human Transthyretin Y78F mutant expressed in Escherichia coli BL21 (DE3) cells assessed as reduction in fibril formation at 40 uM incubated for 30 mins by kinetic turbidimetric assay relative to control
How it was run: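 TTR-Y78F (final 0.4 mg/mL) preincubated 30 min at 37 °C with ligand up to 40 μM in 5% DMSO at pH 7.6. Aggregation triggered by pH 4.2 acetate buffer, then A340 followed for 1.5 h at 37 °C. From the exponential fit of initial rate versus concentration, RA% is the reduction in initial rate at high inhibitor concentration relative to no inhibitor.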

| Structure (SMILES) | pIC50 [1] | inhibition (Homo sapiens) |
| --- | --- | --- |
| COC(=O)[C@@H](C)NC(=O)c1cc(-c2c(F)cc(F)cc2Cl)cc(I)c1O | 5.22 | 89% |
| COc1cc(F)ccc1-c1ccc(O)c(C(=O)O)c1 | 5.22 | 87.8% |
| O=C(O)c1cc(-c2ccc(F)cc2C(F)(F)F)cc(I)c1O | 5.14 | 87% |
| O=C(O)c1cc(-c2ccc(F)cc2C(F)(F)F)ccc1O | 4.64 | 60.4% |
| CCOc1cc(F)ccc1-c1ccc(O)c(C(=O)O)c1 | 5.21 | 88.8% |
| O=C(O)c1cc(-c2ccc(Cl)cc2F)ccc1O | 4.66 | 77.3% |
| O=C(O)c1cc(-c2c(F)cc(F)cc2Cl)ccc1O | 5.14 | 89.1% |

These reach a higher pIC50 [1]. Values come first.

| pIC50 [1] | Structure (SMILES) | inhibition (Homo sapiens) |
| --- | --- | --- |
| 5.28 | COc1cc(F)ccc1-c1cc(I)c(O)c(C(=O)O)c1 | 90.3% |
| 5.28 | COc1cc(F)ccc1-c1cc(Br)c(O)c(C(=O)O)c1 | 95.5% |
| 5.29 | CCOc1cc(F)ccc1-c1cc(I)c(O)c(C(=O)O)c1 | 91.1% |
| 5.34 | O=C(O)c1cc(-c2c(F)cc(F)cc2Cl)cc(I)c1O | 91% |
| 5.37 | CCOc1cc(F)ccc1-c1cc(Br)c(O)c(C(=O)O)c1 | 89.9% |
| 5.38 | O=C(O)c1cc(-c2ccc(F)cc2F)cc(I)c1O | 94% |
| 5.41 | O=C(O)c1cc(-c2ccc(Cl)cc2F)cc(I)c1O | 88.5% |
| 5.43 | COC(=O)CCNC(=O)c1cc(-c2c(F)cc(F)cc2Cl)cc(I)c1O | 90% |
| 5.44 | O=C(O)c1cc(-c2c(F)cc(F)cc2Cl)cc(Br)c1O | 89% |

Reference: ChEMBL document CHEMBL5223076, “Optimization of kinetic stabilizers of tetrameric transthyretin: A prospective ligand efficiency-guided approach” (Bioorg Med Chem, 2020)
